Assay results: article PMC9989852 (Food and chemical toxicology : an international journal …, 2022)
“And” between values parts separate entries of the source, which are not always exact repeats. Equal values may be shown once.

How the values were obtained:
ear pinna [1] = assay: Skin; assay type: in vivo, B6C3F1 mice; conditions: dermal, 28 days
In short: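 Female B6C3F1 mice (5/group) received 25 μl/ear daily to the dorsal ears in acetone. About 24 h after the last dose, tissues went into RPMI: both auricular dLNs, half spleen and one ear pinna. Single-cell suspensions were acquired on an LSR II, with populations gated per supplemental strategy and FMO gating controls. Results are mean ± SE, n=5, by one-way ANOVA.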

liver = assay: Liver histopathology after 28-day dermal exposure; assay type: in vivo, B6C3F1 mice; conditions: 28 days, mice affected of 5
In short: (§1)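 Female B6C3F1 mice (5/group) received 25 μl/ear on the dorsal ear surfaces daily, with acetone as vehicle. Tissues were formalin-fixed about 24 h after the last dose: liver remainder, half spleen, right kidney and half ear pinna. Sections were paraffin-embedded, cut at 5 μm and stained with H&E. A veterinary pathologist read them per STP guideline and graded 1 (minimal) to 5 (severe) by extent.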

ear pinna [2] = assay: Ear; assay type: in vivo, B6C3F1 mice; conditions: dermal, 28 days, mice affected of 5
In short: as §1

[3] = PFAS concentration in pooled urine; assay type: in vivo, B6C3F1 mice; conditions: 5%, dermal, 28 days; 5 pooled samples
In short: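 Urine was caught in a weigh boat as it was excreted during CO2 euthanasia, about 24 h after the final daily ear dose (25 μl/ear, acetone vehicle; female B6C3F1 mice). The 5 mice per group were pooled, with variable volume. Samples underwent solid-phase extraction and LC/MS/MS, as linear isomer for short-chain analytes and linear plus branched for the comparator. Each group gave a single value without statistics.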

B6C3F1 mice = assay: Serum chemistries after 28-day dermal exposure; assay type: in vivo; conditions: 5%, 28 days
In short: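 Female B6C3F1 mice received daily dorsal ear application (25 μl/ear, acetone vehicle). About 24 h after the last dose, blood was taken by cardiac puncture. Serum was separated by centrifugation and stored at −20 °C. ALKP, BUN, glucose and cholesterol were read on a Catalyst DX analyzer. Data are mean ± SE of 4–5 mice, ANOVA with Dunnett's; ALKP was also tested by linear regression (p < 0.05).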

liver (caudate) = assay: Liver gene expression; assay type: in vivo, B6C3F1 mice; conditions: dermal, 28 days
In short: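 Dosing was daily topical to both dorsal ears (25 μl/ear, acetone vehicle) in female B6C3F1 mice. Liver caudate lobe or half ear pinna was stored in RNAlater and homogenized in RLT buffer. RNA was isolated on RNeasy columns with DNase, and 1–2 μg was reverse-transcribed. TaqMan real-time PCR was read as 2−ΔΔCT vs vehicle, normalized to β-actin. Statistics: ANOVA/Dunnett's, or Kruskal-Wallis/Dunn's for unequal variance.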

O=C(O)C(F)(F)C(F)(F)C(F)(F)C(F)(F)C(F)(F)F [PFHxA, perfluorohexanoic acid]
Ear CD4^+ cell number (ear pinna [1]; 1.25%): 2.40 ± 0.36 × 10^3
Ear CD4^+ frequency (ear pinna [1]; 1.25%): 3.34 ± 0.09%
Ear CD8^+ cell number (ear pinna [1]; 1.25%): 3.38 ± 2.57 × 10^2
Ear CD8^+ frequency (ear pinna [1]; 1.25%): 0.48 ± 0.37%
Ear CD45^+ cell number (ear pinna [1]; 1.25%): 7.21 ± 1.13 × 10^4
Ear CD45^+ frequency (ear pinna [1]; 1.25%): 8.51 ± 0.85%
Ear CD lib- F4/80+ DCs cell number (ear pinna [1]; 1.25%): 5.74 ± 0.72 × 10^2
Ear CDllb + F4/80+ DCs cell number (ear pinna [1]; 1.25%): 22.30 ± 3.03 × 10^2
Ear CDllb- F4/80+ DCs frequency (ear pinna [1]; 1.25%): 0.87 ± 0.14%
Ear CDllb- F4/80-DCs cell number (ear pinna [1]; 1.25%): 1.47 ± 0.24 × 10^3
Ear CDllb- F4/80-DCs frequency (ear pinna [1]; 1.25%): 2.05 ± 0.05 %
Ear Dendritic Cells cell number (ear pinna [1]; 1.25%): 4.99 ± 0.68 × 10^3
Ear Dendritic Cells frequency (ear pinna [1]; 1.25%): 7.09 ± 0.33%
Ear Eosinophils cell number (ear pinna [1]; 1.25%): 2.77 ± 0.56 × 10^3
Ear Eosinophils frequency (ear pinna [1]; 1.25%): 3.82 ± 0.34%
Ear NK cell number (ear pinna [1]; 1.25%): 4.76 ± 0.96 × 10^2
Ear NK frequency (ear pinna [1]; 1.25%): 0.66 ± 0.07%
Ear Neutrophils cell number (ear pinna [1]; 1.25%): 1.18 ± 0.22 × 10^2
Ear Neutrophils frequency (ear pinna [1]; 1.25%): 0.17 ± 0.02%
Ear Total Cellularity (ear pinna [1]; 1.25%): 0.83 ± 0.09 × 10^6
Ear CD4^+ cell number (ear pinna [1]; 2.5%): 5.01 ± 0.60 × 10^3
Ear CD4^+ frequency (ear pinna [1]; 2.5%): 5.05 ± 0.25 %
Ear CD8^+ cell number (ear pinna [1]; 2.5%): 1.91 ± 0.23 × 10^2
Ear CD8^+ frequency (ear pinna [1]; 2.5%): 0.19 ± 0.02%
Ear CD45^+ cell number (ear pinna [1]; 2.5%): 9.82 ± 0.79 × 10^4
Ear CD45^+ frequency (ear pinna [1]; 2.5%): 10.91 ± 1.00 %
Ear CD lib- F4/80+ DCs cell number (ear pinna [1]; 2.5%): 6.58 ± 0.67 × 10^2
Ear CDllb + F4/80+ DCs cell number (ear pinna [1]; 2.5%): 35.80 ± 2.66 × 10^2
Ear CDllb- F4/80+ DCs frequency (ear pinna [1]; 2.5%): 0.67 ± 0.05%
Ear CDllb- F4/80-DCs cell number (ear pinna [1]; 2.5%): 2.82 ± 0.24 × 10^3
Ear CDllb- F4/80-DCs frequency (ear pinna [1]; 2.5%): 2.89 ± 0.19%
Ear Dendritic Cells cell number (ear pinna [1]; 2.5%): 9.09 ± 0.72 × 10^3
Ear Dendritic Cells frequency (ear pinna [1]; 2.5%): 9.30 ± 0.47%
Ear Eosinophils frequency (ear pinna [1]; 2.5%): 7.59 ± 0.65 %
Ear NK cell number (ear pinna [1]; 2.5%): 6.45 ± 0.60 × 10^2
Ear NK frequency (ear pinna [1]; 2.5%): 0.66 ± 0.04%
Ear Neutrophils cell number (ear pinna [1]; 2.5%): 4.94 ± 1.24 × 10^2
Ear Neutrophils frequency (ear pinna [1]; 2.5%): 0.51 ± 0.13%
Ear Total Cellularity (ear pinna [1]; 2.5%): 0.91 ± 0.05 × 10^6
Ear CD4^+ cell number (ear pinna [1]; 5%): 6.11 ± 1.17 × 10^3
Ear CD4^+ frequency (ear pinna [1]; 5%): 5.29 ± 0.32 %
Ear CD8^+ cell number (ear pinna [1]; 5%): 2.15 ± 0.46 × 10^2
Ear CD8^+ frequency (ear pinna [1]; 5%): 0.20 ± 0.04%
Ear CD45^+ cell number (ear pinna [1]; 5%): 11.50 ± 2.03 × 10^4
Ear CD45^+ frequency (ear pinna [1]; 5%): 11.22 ± 1.00 %
Ear CD lib- F4/80+ DCs cell number (ear pinna [1]; 5%): 4.22 ± 0.49 × 10^2
Ear CDllb + F4/80+ DCs cell number (ear pinna [1]; 5%): 48.30 ± 7.74 × 10^2
Ear CDllb- F4/80+ DCs frequency (ear pinna [1]; 5%): 0.39 ± 0.03 %
Ear CDllb- F4/80-DCs cell number (ear pinna [1]; 5%): 2.90 ± 0.54 × 10^3
Ear CDllb- F4/80-DCs frequency (ear pinna [1]; 5%): 2.51 ± 0.14%
Ear Dendritic Cells cell number (ear pinna [1]; 5%): 10.10 ± 1.77 × 10^3
Ear Dendritic Cells frequency (ear pinna [1]; 5%): 8.88 ± 0.39%
Ear Eosinophils cell number (ear pinna [1]; 5%): 9.87 ± 1.78 × 10^3
Ear Eosinophils frequency (ear pinna [1]; 5%): 8.60 ± 0.38 %
Ear NK cell number (ear pinna [1]; 5%): 9.94 ± 2.21 × 10^2
Ear NK frequency (ear pinna [1]; 5%): 0.85 ± 0.09 %
Ear Neutrophils frequency (ear pinna [1]; 5%): 1.13 ± 0.23 %
Ear Total Cellularity (ear pinna [1]; 5%): 0.99 ± 0.11 × 10^6
Liver: Hypertrophy, centrilobular, hepatocyte, Mild (incidence) (liver; 1.25%): 0
Liver: Hypertrophy, centrilobular, hepatocyte, Minimal (incidence) (liver; 1.25%): 2/5 and 2
Liver: Hypertrophy, centrilobular, hepatocyte, Mild (incidence) (liver; 2.5%): 0
Liver: Hypertrophy, centrilobular, hepatocyte, Minimal (incidence) (liver; 2.5%): 5/5 and 5
Liver: Hypertrophy, centrilobular, hepatocyte, Mild (incidence) (liver; 5%): 0
Liver: Hypertrophy, centrilobular, hepatocyte, Minimal (incidence) (liver; 5%): 5/5 and 5
Ear: Degeneration/regeneration, cartilage, focal, Mild (incidence) (ear pinna [2]; 1.25%): 0
Ear: Fibrosis, dermis, focal, Minimal (incidence) (ear pinna [2]; 1.25%): 0
Ear: Hyperkeratosis, epidermis, focal, Mild (incidence) (ear pinna [2]; 1.25%): 0
Ear: Hyperkeratosis, epidermis, focal, Minimal (incidence) (ear pinna [2]; 1.25%): 1
Ear: Hyperplasia, epidermis, focal, Mild (incidence) (ear pinna [2]; 1.25%): 0
Ear: Hyperplasia, epidermis, focal, Minimal (incidence) (ear pinna [2]; 1.25%): 5/5 and 5
Ear: Inflammation, mixed cell, dermis, Minimal (incidence) (ear pinna [2]; 1.25%): 0
Ear: Inflammation, mononuclear cell, dermis, Minimal (incidence) (ear pinna [2]; 1.25%): 0
Ear: Necrosis, epidermis, multifocal, Minimal (incidence) (ear pinna [2]; 1.25%): 0
Ear: Degeneration/regeneration, cartilage, focal, Mild (incidence) (ear pinna [2]; 2.5%): 0
Ear: Fibrosis, dermis, focal, Minimal (incidence) (ear pinna [2]; 2.5%): 0
Ear: Hyperkeratosis, epidermis, focal, Mild (incidence) (ear pinna [2]; 2.5%): 0
Ear: Hyperkeratosis, epidermis, focal, Minimal (incidence) (ear pinna [2]; 2.5%): 4/5 and 4
Ear: Hyperplasia, epidermis, focal, Mild (incidence) (ear pinna [2]; 2.5%): 0
Ear: Hyperplasia, epidermis, focal, Minimal (incidence) (ear pinna [2]; 2.5%): 5/5 and 5
Ear: Inflammation, mixed cell, dermis, Minimal (incidence) (ear pinna [2]; 2.5%): 0
Ear: Inflammation, mononuclear cell, dermis, Minimal (incidence) (ear pinna [2]; 2.5%): 0
Ear: Necrosis, epidermis, multifocal, Minimal (incidence) (ear pinna [2]; 2.5%): 0
Ear: Degeneration/regeneration, cartilage, focal, Mild (incidence) (ear pinna [2]; 5%): 1
Ear: Fibrosis, dermis, focal, Minimal (incidence) (ear pinna [2]; 5%): 5/5 and 5
Ear: Hyperkeratosis, epidermis, focal, Mild (incidence) (ear pinna [2]; 5%): 3/5 and 3
Ear: Hyperkeratosis, epidermis, focal, Minimal (incidence) (ear pinna [2]; 5%): 2/5 and 2
Ear: Hyperplasia, epidermis, focal, Mild (incidence) (ear pinna [2]; 5%): 4/5 and 4
Ear: Hyperplasia, epidermis, focal, Minimal (incidence) (ear pinna [2]; 5%): 1
Ear: Inflammation, mixed cell, dermis, Minimal (incidence) (ear pinna [2]; 5%): 4/5 and 4
Ear: Inflammation, mononuclear cell, dermis, Minimal (incidence) (ear pinna [2]; 5%): 0
Ear: Necrosis, epidermis, multifocal, Minimal (incidence) (ear pinna [2]; 5%): 0
urine PFAS concentration [3]: 1700 µg/mL
serum glucose, increase compared to vehicle control (B6C3F1 mice): 27%
liver Pparδ expression (liver (caudate); 1.25%): decreasing
liver Acox1 gene expression (liver (caudate); 2.5%): increase
liver Fabp1 gene expression (liver (caudate); 2.5%): increased
liver Pparδ expression (liver (caudate); 2.5%): decreasing
liver Cd36 gene expression, increase (liver (caudate); 5%): 4.6 fold
liver Ehhadh gene expression, increase (liver (caudate); 5%): 4.8 fold
liver Pparδ expression (liver (caudate); 5%): decreasing
